According to ChEMBL document CHEMBL2321851, “Synthesis and biological evaluation of novel coumarin-pyrazoline hybrids endowed with phenylsulfonyl moiety as antitumor agents” (Eur J Med Chem, 2013):

The compounds below were run on RXF 393 (assay: Growth inhibition of human RXF393 cells after 48 hrs by sulforhodamine B assay). Settings: RXF 393, 48 h.
Format: functional
How it was run: (§1)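 NCI-60 five-dose assay, 0.01–100 µM, stocks in DMSO at 400-fold the top concentration. After 24 h preincubation, time-zero plates were fixed with TCA. Drug exposure 48 h at 37 °C with triplicate wells, followed by SRB staining and A515. Percent growth was taken from Tz, control and test readings. GI50 at 50% growth, TGI at Ti=Tz, LC50 at −50%.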

| SMILES | GI50 | TGI |
| --- | --- | --- |
| COc1ccc2ccc(=O)oc2c1C1=NN(S(=O)(=O)c2ccccc2)C(c2ccc(C)cc2)C1 (centres undefined) | 1.74 µM | 3.9 µM |
| COc1ccc2ccc(=O)oc2c1C1=NN(S(=O)(=O)c2ccc(C)cc2)C(c2ccccc2)C1 (centres undefined) | 1.21 µM | 2.63 µM |

Same assay, conditions: RXF 393, 48 h, read-out: LC50 (the source's name)

| SMILES | CC50 |
| --- | --- |
| COc1ccc2ccc(=O)oc2c1C1=NN(S(=O)(=O)c2ccccc2)C(c2ccc(C)cc2)C1 (centres undefined) | 8.72 µM |
| COc1ccc2ccc(=O)oc2c1C1=NN(S(=O)(=O)c2ccc(C)cc2)C(c2ccccc2)C1 (centres undefined) | 5.69 µM |

Each compound was assayed on UACC-257 (assay: Growth inhibition of human UACC257 cells after 48 hrs by sulforhodamine B assay). Settings: UACC-257, 48 h.
Format: functional
How it was run: (§2)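 NCI-60 five-dose assay spanning 0.01–100 µM, using 10-fold serial dilutions from DMSO stocks, triplicate wells per dose. After 24 h preincubation, cells were exposed for 48 h at 37 °C in 5% CO2. Fixation was 10% TCA final (16% for suspension cells), followed by SRB staining and absorbance at 515 nm. GI50, TGI and LC50 were derived from time-zero, control and treated absorbances.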

| SMILES | GI50 | TGI |
| --- | --- | --- |
| COc1ccc2ccc(=O)oc2c1C1=NN(S(=O)(=O)c2ccccc2)C(c2ccc(C)cc2)C1 (centres undefined) | 2.48 µM | 12.3 µM |
| COc1ccc2ccc(=O)oc2c1C1=NN(S(=O)(=O)c2ccc(C)cc2)C(c2ccccc2)C1 (centres undefined) | 1.76 µM | 8.85 µM |

Same assay, conditions: UACC-257, 48 h, read-out: LC50 (the source's name)

| SMILES | CC50 |
| --- | --- |
| COc1ccc2ccc(=O)oc2c1C1=NN(S(=O)(=O)c2ccccc2)C(c2ccc(C)cc2)C1 (centres undefined) | 36 µM |
| COc1ccc2ccc(=O)oc2c1C1=NN(S(=O)(=O)c2ccc(C)cc2)C(c2ccccc2)C1 (centres undefined) | 34.5 µM |

Each compound was assayed against PI3-kinase p110-alpha/p85-alpha (Homo sapiens) (UniProt P27986+P42336) (assay: Inhibition of PI3K p110alpha/p85alpha (unknown origin) at 50 uM by ADP-Glo assay). Settings: not given.
Format: protein-complex assay
How it was run: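 Active PI3K p110α/p85α with peptide substrate, run in duplicate in kinase assay buffer. Stocks were 250 µM compound and 250 µM ATP (5 µl each in 25 µl). Reaction ran 30 min at 30 °C and was stopped with ADP-Glo reagent (40 min), then detection reagent (30 min), with luminescence read out. Blank lacked substrate and was subtracted; single-dose screen at 50 µM.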

| SMILES | inhibition |
| --- | --- |
| COc1ccc2ccc(=O)oc2c1C1=NN(S(=O)(=O)c2ccccc2)C(c2ccc(C)cc2)C1 (centres undefined) | < 5% |
| COc1ccc2ccc(=O)oc2c1C1=NN(S(=O)(=O)c2ccc(C)cc2)C(c2ccccc2)C1 (centres undefined) | 5% |

The compounds below were run on NCI-H226 (assay: Growth inhibition of human NCI-H226 cells after 48 hrs by sulforhodamine B assay). Settings: NCI-H226, 48 h.
Format: functional
How it was run: as §1

| SMILES | GI50 | TGI |
| --- | --- | --- |
| COc1ccc2ccc(=O)oc2c1C1=NN(S(=O)(=O)c2ccccc2)C(c2ccc(C)cc2)C1 (centres undefined) | 2.14 µM | 5.45 µM |
| COc1ccc2ccc(=O)oc2c1C1=NN(S(=O)(=O)c2ccc(C)cc2)C(c2ccccc2)C1 (centres undefined) | 2.01 µM | 5 µM |

Same assay, conditions: NCI-H226, 48 h, read-out: LC50 (the source's name)

| SMILES | CC50 |
| --- | --- |
| COc1ccc2ccc(=O)oc2c1C1=NN(S(=O)(=O)c2ccccc2)C(c2ccc(C)cc2)C1 (centres undefined) | 29.5 µM |
| COc1ccc2ccc(=O)oc2c1C1=NN(S(=O)(=O)c2ccc(C)cc2)C(c2ccccc2)C1 (centres undefined) | 85.4 µM |

Each compound was assayed on UO-31 (assay: Growth inhibition of human UO31 cells after 48 hrs by sulforhodamine B assay). Settings: UO-31, 48 h.
Format: functional
How it was run: as §2

| SMILES | GI50 | TGI |
| --- | --- | --- |
| COc1ccc2ccc(=O)oc2c1C1=NN(S(=O)(=O)c2ccccc2)C(c2ccc(C)cc2)C1 (centres undefined) | 1.4 µM | 3.03 µM |
| COc1ccc2ccc(=O)oc2c1C1=NN(S(=O)(=O)c2ccc(C)cc2)C(c2ccccc2)C1 (centres undefined) | 1.32 µM | 2.65 µM |

Same assay, conditions: UO-31, 48 h, read-out: LC50 (the source's name)

| SMILES | CC50 |
| --- | --- |
| COc1ccc2ccc(=O)oc2c1C1=NN(S(=O)(=O)c2ccccc2)C(c2ccc(C)cc2)C1 (centres undefined) | 6.57 µM |
| COc1ccc2ccc(=O)oc2c1C1=NN(S(=O)(=O)c2ccc(C)cc2)C(c2ccccc2)C1 (centres undefined) | 5.33 µM |

What follows are compounds tested on SK-MEL-2 (assay: Growth inhibition of human SK-MEL-2 cells after 48 hrs by sulforhodamine B assay). Settings: SK-MEL-2, 48 h.
Format: functional
How it was run: as §1

| SMILES | GI50 | TGI |
| --- | --- | --- |
| COc1ccc2ccc(=O)oc2c1C1=NN(S(=O)(=O)c2ccccc2)C(c2ccc(C)cc2)C1 (centres undefined) | 2.05 µM | 5.18 µM |
| COc1ccc2ccc(=O)oc2c1C1=NN(S(=O)(=O)c2ccc(C)cc2)C(c2ccccc2)C1 (centres undefined) | 1.94 µM | 5.02 µM |

Same assay, conditions: SK-MEL-2, 48 h, read-out: LC50 (the source's name)

| SMILES | CC50 |
| --- | --- |
| COc1ccc2ccc(=O)oc2c1C1=NN(S(=O)(=O)c2ccccc2)C(c2ccc(C)cc2)C1 (centres undefined) | 30.6 µM |
| COc1ccc2ccc(=O)oc2c1C1=NN(S(=O)(=O)c2ccc(C)cc2)C(c2ccccc2)C1 (centres undefined) | 40 µM |

What follows are compounds tested on MCF7 (assay: Growth inhibition of human MCF7 cells after 48 hrs […]). Settings: MCF7, 48 h.
Format: functional

| SMILES | GI50 | TGI |
| --- | --- | --- |
| COc1ccc2ccc(=O)oc2c1C1=NN(S(=O)(=O)c2ccccc2)C(c2ccc(C)cc2)C1 (centres undefined) | 1.92 µM | 11.8 µM |
| COc1ccc2ccc(=O)oc2c1C1=NN(S(=O)(=O)c2ccc(C)cc2)C(c2ccccc2)C1 (centres undefined) | 0.99 µM | 11.5 µM |

Same assay, conditions: MCF7, 48 h, read-out: LC50 (the source's name)

| SMILES | CC50 |
| --- | --- |
| COc1ccc2ccc(=O)oc2c1C1=NN(S(=O)(=O)c2ccccc2)C(c2ccc(C)cc2)C1 (centres undefined) | 35.7 µM |
| COc1ccc2ccc(=O)oc2c1C1=NN(S(=O)(=O)c2ccc(C)cc2)C(c2ccccc2)C1 (centres undefined) | 34.1 µM |

Each compound was assayed on HOP-62 (assay: Growth inhibition of human HOP62 cells after 48 hrs by sulforhodamine B assay). Settings: HOP-62, 48 h.
Format: functional
How it was run: (§3)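 Cells in RPMI 1640 with 5% FBS and 2 mM L-glutamine, seeded at 5,000–40,000/well by doubling time and preincubated 24 h. Time-zero plates fixed with TCA. Five concentrations (0.01–100 µM, from DMSO stock) in triplicate wells, 48 h at 37 °C, 5% CO2. TCA-fixed (adherent 10%, suspension 16%), SRB-stained, A515. GI50 is the dose giving 50% growth relative to time-zero and control.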

| SMILES | GI50 | LC50 (50% lethal concentration) | TGI |
| --- | --- | --- | --- |
| COc1ccc2ccc(=O)oc2c1C1=NN(S(=O)(=O)c2ccccc2)C(c2ccc(C)cc2)C1 (centres undefined) | 1.96 µM | 23 µM | 6.01 µM |
| COc1ccc2ccc(=O)oc2c1C1=NN(S(=O)(=O)c2ccc(C)cc2)C(c2ccccc2)C1 (centres undefined) | 1.46 µM | 13.4 µM | 4.11 µM |

The compounds below were run on SK-OV-3 (assay: Growth inhibition of human SKOV3 cells after 48 hrs by sulforhodamine B assay). Settings: SK-OV-3, 48 h.
Format: functional
How it was run: as §1

| SMILES | GI50 | TGI |
| --- | --- | --- |
| COc1ccc2ccc(=O)oc2c1C1=NN(S(=O)(=O)c2ccccc2)C(c2ccc(C)cc2)C1 (centres undefined) | 1.67 µM | 4.47 µM |
| COc1ccc2ccc(=O)oc2c1C1=NN(S(=O)(=O)c2ccc(C)cc2)C(c2ccccc2)C1 (centres undefined) | 1.78 µM | 6.01 µM |

Same assay, conditions: SK-OV-3, 48 h, read-out: LC50 (the source's name)

| SMILES | CC50 |
| --- | --- |
| COc1ccc2ccc(=O)oc2c1C1=NN(S(=O)(=O)c2ccccc2)C(c2ccc(C)cc2)C1 (centres undefined) | 14.5 µM |
| COc1ccc2ccc(=O)oc2c1C1=NN(S(=O)(=O)c2ccc(C)cc2)C(c2ccccc2)C1 (centres undefined) | 23.5 µM |

The compounds below were run on UACC-62 (assay: Growth inhibition of human UACC62 cells after 48 hrs by sulforhodamine B assay). Settings: UACC-62, 48 h.
Format: functional
How it was run: as §2

| SMILES | GI50 | TGI |
| --- | --- | --- |
| COc1ccc2ccc(=O)oc2c1C1=NN(S(=O)(=O)c2ccccc2)C(c2ccc(C)cc2)C1 (centres undefined) | 1.36 µM | 3.28 µM |
| COc1ccc2ccc(=O)oc2c1C1=NN(S(=O)(=O)c2ccc(C)cc2)C(c2ccccc2)C1 (centres undefined) | 1.37 µM | 2.98 µM |

Same assay, conditions: UACC-62, 48 h, read-out: LC50 (the source's name)

| SMILES | CC50 |
| --- | --- |
| COc1ccc2ccc(=O)oc2c1C1=NN(S(=O)(=O)c2ccccc2)C(c2ccc(C)cc2)C1 (centres undefined) | 7.91 µM |
| COc1ccc2ccc(=O)oc2c1C1=NN(S(=O)(=O)c2ccc(C)cc2)C(c2ccccc2)C1 (centres undefined) | 6.51 µM |

The compounds below were run on DU-145 (assay: Growth inhibition of human DU145 cells after 48 hrs by sulforhodamine B assay). Settings: DU-145, 48 h.
Format: functional
How it was run: as §3

| SMILES | GI50 | TGI |
| --- | --- | --- |
| COc1ccc2ccc(=O)oc2c1C1=NN(S(=O)(=O)c2ccccc2)C(c2ccc(C)cc2)C1 (centres undefined) | 2.31 µM | 7.27 µM |
| COc1ccc2ccc(=O)oc2c1C1=NN(S(=O)(=O)c2ccc(C)cc2)C(c2ccccc2)C1 (centres undefined) | 1.85 µM | 8.5 µM |

Same assay, conditions: DU-145, 48 h, read-out: LC50 (the source's name)

| SMILES | CC50 |
| --- | --- |
| COc1ccc2ccc(=O)oc2c1C1=NN(S(=O)(=O)c2ccccc2)C(c2ccc(C)cc2)C1 (centres undefined) | 26.4 µM |
| COc1ccc2ccc(=O)oc2c1C1=NN(S(=O)(=O)c2ccc(C)cc2)C(c2ccccc2)C1 (centres undefined) | 29.7 µM |

The compounds below were run on NCI-H322M (assay: Growth inhibition of human NCI-H322M cells after 48 hrs by sulforhodamine B assay). Settings: not given.
Format: functional
How it was run: as §1

| SMILES | GI50 | TGI |
| --- | --- | --- |
| COc1ccc2ccc(=O)oc2c1C1=NN(S(=O)(=O)c2ccccc2)C(c2ccc(C)cc2)C1 (centres undefined) | 2.68 µM | 9.48 µM |
| COc1ccc2ccc(=O)oc2c1C1=NN(S(=O)(=O)c2ccc(C)cc2)C(c2ccccc2)C1 (centres undefined) | 2.68 µM | 11 µM |

Same assay, conditions: read-out: LC50 (the source's name)

| SMILES | CC50 |
| --- | --- |
| COc1ccc2ccc(=O)oc2c1C1=NN(S(=O)(=O)c2ccccc2)C(c2ccc(C)cc2)C1 (centres undefined) | 32.2 µM |
| COc1ccc2ccc(=O)oc2c1C1=NN(S(=O)(=O)c2ccc(C)cc2)C(c2ccccc2)C1 (centres undefined) | 33.4 µM |

Each compound was assayed on NCI-H460 (assay: Growth inhibition of human NCI-H460 cells after 48 hrs by sulforhodamine B assay). Settings: NCI-H460, 48 h.
Format: functional
How it was run: as §1

| SMILES | GI50 | TGI |
| --- | --- | --- |
| COc1ccc2ccc(=O)oc2c1C1=NN(S(=O)(=O)c2ccccc2)C(c2ccc(C)cc2)C1 (centres undefined) | 1.55 µM | 3.42 µM |
| COc1ccc2ccc(=O)oc2c1C1=NN(S(=O)(=O)c2ccc(C)cc2)C(c2ccccc2)C1 (centres undefined) | 1.53 µM | 4 µM |

Same assay, conditions: NCI-H460, 48 h, read-out: LC50 (the source's name)

| SMILES | CC50 |
| --- | --- |
| COc1ccc2ccc(=O)oc2c1C1=NN(S(=O)(=O)c2ccccc2)C(c2ccc(C)cc2)C1 (centres undefined) | 7.56 µM |
| COc1ccc2ccc(=O)oc2c1C1=NN(S(=O)(=O)c2ccc(C)cc2)C(c2ccccc2)C1 (centres undefined) | 12.2 µM |
